{"data": "Assay results gathered from unrelated publications", "read-out": "cell growth or viability", "note": "Lines come from different studies, so protocols differ."}
{"SMILES": "O=c1[nH]c(=O)c2ncn(C[C@@H](CO)OCP(=O)(O)O)c2[nH]1", "cell line": "HEL", "time": "72 h", "CC50": "> 300 µM"}
{"SMILES": "C[C@H](NC(=O)[C@]1(Cc2ccccc2)CCN1C(=O)OCc1ccccc1)C(=O)NC(C)(C)C", "cell line": "HEL", "time": "72 h", "CC50": "> 100 µM"}
{"SMILES": "Cc1nc2ccc(Cl)cn2c1C(=O)N1CCN(Cc2cn(-c3ccc(F)cc3)nn2)CC1", "cell line": "HeLa", "method": "resazurin", "CC50": "> 100 µM"}
{"SMILES": "COc1ccc(S(=O)(=O)ON=C2C=C(C)C(=O)C(C)=C2)cc1", "cell line": "HPAC", "CC50": "> 30 µM"}
{"SMILES": "CCOP(=O)(OCC)[C@@H]1C[C@@H](n2cc(Cn3cnc4c(N)ncnc43)nn2)ON1C (racemic)", "cell line": "HEL", "time": "72 h", "CC50": "> 100 µM"}
{"SMILES": "Nc1nc(O)c2ncn(COC(CO)CO)c2n1", "cell line": "HEL", "time": "72 h", "CC50": "63 µM"}
{"SMILES": "Cc1ccn2c(C(=O)N3CCN(Cc4cn(-c5ccccc5Cl)nn4)CC3)c(C)nc2c1", "cell line": "HeLa", "method": "resazurin", "CC50": "> 100 µM"}
{"SMILES": "CCOP(=O)(OCC)[C@@H]1C[C@H](n2cc(Cn3cc(C)c(=O)[nH]c3=O)nn2)ON1C (racemic)", "cell line": "HEL", "time": "72 h", "CC50": "> 100 µM"}
{"SMILES": "Cc1nc2ccc(Cl)cn2c1C(=O)N1CCN(CCn2cc(C3CC3)nn2)CC1", "cell line": "HeLa", "method": "resazurin", "CC50": "> 100 µM"}
{"SMILES": "O=c1[nH]c(=O)c2ncn(CCOCP(=O)(O)O)c2[nH]1", "cell line": "HEL", "time": "72 h", "CC50": "111 µM"}
{"SMILES": "CCOP(=O)(OCC)[C@@H]1C[C@H](n2cc(Cn3ccc(=O)[nH]c3=O)nn2)ON1C (racemic)", "cell line": "HEL", "time": "72 h", "CC50": "> 100 µM"}
